In ChEMBL document CHEMBL4177759 (J Med Chem, 2018):

Experiments:
[1] = Solubility of the compound in 0.01 M PBS after 24 hrs by shake flask method; type: physicochemical; conditions: buffer
[2] = Chemical stability of the compound in 0.01 M PBS at 10 uM after 60 mins by LC-MS/MS method; type: physicochemical; conditions: buffer, 1 h
Outline: (§1)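 Prodrug from 10 mM DMSO stock spiked to 10 µM final in preheated PBS at 37 °C; aliquots taken over 60 min, quenched with cold acetonitrile containing losartan internal standard, diluted with water, and intact prodrug measured by LC-MS/MS.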

[3] = Prodrug conversion in mouse jejunum homogenate assessed as mebendazole formation by measuring remaining parent drug at 10 uM measured at 60 mins by LC-MS/MS method; type: ADME, tissue-based; conditions: in vitro, 1 h
Outline: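 Washed mouse jejunum diluted 10-fold in 0.1 M potassium phosphate buffer, probe-sonicated; homogenate spiked with 10 µM prodrug; triplicate aliquots at 0 and 60 min quenched with ice-cold acetonitrile plus losartan; prodrug remaining by LC-MS/MS peak-area ratio to internal standard.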

[4] = Prodrug conversion in mouse liver microsomes assessed as mebendazole formation by measuring remaining parent drug at 10 uM measured at 60 mins by LC-MS/MS method; type: ADME, microsome; conditions: 1 h
Outline: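 Mouse liver microsomes (0.5 mg/mL) with 10 µM prodrug in 100 mM potassium phosphate, pH 7.4, reaction started by adding microsomes; triplicate samples at 0 and 60 min quenched with ice-cold acetonitrile containing losartan; prodrug disappearance by LC-MS/MS.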

[5] = Prodrug conversion in naive mouse plasma assessed as mebendazole formation by measuring remaining parent drug at 10 uM measured at 60 mins by LC-MS/MS method; type: ADME, cell-free; conditions: 1 h
Outline: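 Prodrug spiked at 10 µM into 1 mL naive mouse plasma, incubated on orbital shaker at 37 °C; triplicate aliquots at 0 and 60 min quenched with ice-cold acetonitrile plus losartan internal standard; remaining prodrug by LC-MS/MS.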

[6] = Prodrug conversion in CD1 mouse plasma assessed as mebendazole formation at 30 mg/kg mebendazole equivalent administered single dose via oral gavage measured at 60 mins by LC-MS/MS method; type: ADME, organism-based; conditions: in vivo, 1 h
[7] = Chemical stability of the compound in 0.01 M PBS assessed as parent compound remaining at 10 uM after 60 mins by LC-MS/MS method; type: physicochemical; conditions: read-out: Stability; outline: as §1
[8] = Volume of distribution in Beagle dog at 0.3 mg/kg, iv by LC-MS/MS method; type: ADME, organism-based, Canis lupus familiaris; conditions: in vivo
Outline: (§2)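 Male beagle dogs (n=2) given single IV bolus of MBZ-C at 0.3 mg/kg in co-solvent vehicle (1% DMSO, 10% Cremophor EL). Jugular vein blood (~1 mL) by direct puncture at set times into sodium heparin tubes, kept on wet ice, spun 3,000 × g 5 min 4 °C, plasma stored -80 °C; MBZ quantified by LC-MS/MS.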

[9] = Half life in Beagle dog at 0.3 mg/kg, iv by LC-MS/MS method; type: ADME, organism-based, Canis lupus familiaris; conditions: in vivo; outline: as §2
[10] = Oral bioavailability in human at 1.7 ug; type: ADME, organism-based; conditions: in vivo
[11] = Oral bioavailability in human at 1.18 ug; type: ADME, organism-based; conditions: in vivo
[12] = Oral bioavailability in Beagle dog at […] by LC-MS/MS method; type: ADME, organism-based, Canis lupus familiaris; conditions: in vivo
[13] = Plasma concentration in CD1 mouse at 30 mg/kg administered single dose via oral gavage measured at 60 mins by LC-MS/MS method; type: ADME, organism-based
[14] = AUC (0 to t) in CD1 mouse plasma at 30 mg/kg administered via oral gavage by LC-MS/MS method; type: ADME, organism-based
Outline: (§3)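 Male CD-1 mice dosed once by oral gavage, 30 mg/kg MBZ equivalent, formulated just before dosing in 5% ethanol, 5% polysorbate 80, 90% water; plasma and brain collected at set times after CO2 euthanasia; MBZ by LC-MS/MS; AUC0-t by log-linear trapezoidal rule; brain/plasma ratio as ratio of mean AUC0-t values.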

[15] = Tmax in CD1 mouse brain at 30 mg/kg administered via oral gavage by LC-MS/MS method; type: ADME, organism-based; outline: as §3
[16] = Clearance in Beagle dog at 0.3 mg/kg, iv by LC-MS/MS method; type: ADME, organism-based, Canis lupus familiaris; conditions: in vivo; outline: as §2
[17] = AUC (0 to t) in CD1 mouse at 1.5 mg/kg, iv by LC-MS/MS method; type: ADME, organism-based; conditions: in vivo
Outline: (§4)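 Male CD-1 mice (25–30 g) received single IV dose 1.5 mg/kg MBZ-C dissolved just before dosing in 1% DMSO, 10% Cremophor EL, 89% saline; sacrificed by CO2 at set times; plasma extracted with acetonitrile containing losartan internal standard and MBZ measured by LC-MS/MS against naive-matrix calibration (0.001-50 nmol/g).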

[18] = Tmax in Beagle dog at 0.3 mg/kg, iv by LC-MS/MS method; type: ADME, organism-based, Canis lupus familiaris; conditions: in vivo; outline: as §2
[19] = Oral bioavailability in CD1 mouse plasma at 30 mg/kg administered via gavage by LC-MS/MS method; type: ADME, organism-based
[20] = Cmax in Beagle dog at 0.3 mg/kg, iv at 5 mins by LC-MS/MS method; type: ADME, organism-based, Canis lupus familiaris; parameters: dose 0.3 mg/kg, route intravenous; conditions: in vivo; outline: as §2
[21] = Cmax in CD1 mouse brain at 30 mg/kg administered via oral gavage at 60 mins by LC-MS/MS method; type: ADME, organism-based; parameters: dose 30 mg/kg, route oral; conditions: in vivo, 1 h; outline: as §3
[22] = Cmax in Beagle dog at […], po measured at 2 hrs by LC-MS/MS method; type: ADME, organism-based, Canis lupus familiaris; parameters: dose 2.5 mg/kg, route oral; conditions: in vivo
[23] = Tmax in CD1 mouse plasma at 30 mg/kg administered via oral gavage by LC-MS/MS method; type: ADME, organism-based; outline: as §3
[24] = Clearance in CD1 mouse at 1.5 mg/kg, iv by LC-MS/MS method; type: ADME, organism-based; conditions: in vivo; outline: as §4
[25] = Cmax in CD1 mouse at 1.5 mg/kg, iv at 5 mins by LC-MS/MS method; type: ADME, organism-based; parameters: dose 1.5 mg/kg, route intravenous; conditions: in vivo; outline: as §4
[26] = Ratio of drug level in brain to plasma in CD1 mouse at 30 mg/kg administered via oral gavage by LC-MS/MS method; type: ADME, organism-based; conditions: brain and plasma, read-out: BPR; outline: as §3
[27] = Tmax in Beagle dog at […], po by LC-MS/MS method; type: ADME, organism-based, Canis lupus familiaris; conditions: in vivo
[28] = Volume of distribution in CD1 mouse at 1.5 mg/kg, iv by LC-MS/MS method; type: ADME, organism-based; conditions: in vivo; outline: as §4
[29] = Cmax in CD1 mouse plasma at 30 mg/kg administered via oral gavage at 60 mins by LC-MS/MS method; type: ADME, organism-based; parameters: dose 30 mg/kg, route oral; outline: as §3
[30] = AUC (0 to t) in Beagle dog at 0.3 mg/kg, iv by LC-MS/MS method; type: ADME, organism-based, Canis lupus familiaris; conditions: in vivo; outline: as §2
[31] = Tmax in CD1 mouse at 1.5 mg/kg, iv by LC-MS/MS method; type: ADME, organism-based; conditions: in vivo; outline: as §4
[32] = AUC (0 to t) in CD1 mouse brain at 30 mg/kg administered via oral gavage by LC-MS/MS method; type: ADME, organism-based; conditions: in vivo; outline: as §3
[33] = AUC (0 to t) in Beagle dog at […], po by LC-MS/MS method; type: ADME, organism-based, Canis lupus familiaris; conditions: in vivo
[34] = Half life in CD1 mouse at 1.5 mg/kg, iv by LC-MS/MS method; type: ADME, organism-based; conditions: in vivo; outline: as §4
[35] = mouse, in vivo, po, 30 mg/kg, 0.5 h

## COC(=O)Nc1nc2cc(C(=O)c3ccccc3)ccc2n1COC(=O)OC(C)C
[1]
  solubility: Soluble
[2]
  Stability: Stable

## COC(=O)Nc1nc2cc(C(=O)c3ccccc3)ccc2n1COC(=O)CNC(=O)[C@H](CC(C)C)NC(C)=O
[1]
  solubility: Soluble
[3]
  Stability: 18%
[4]
  Stability: 29%
[2]
  Stability: Stable
[5]
  Stability: 0%
[6]
  Drug metabolism: 8.72 nmol/mL

## COC(=O)Nc1nc2cc(C(=O)c3ccccc3)ccc2n1COP(=O)(O)O
[1]
  solubility: Soluble
[3]
  Stability: 35%
[4]
  Stability: 100%
[2]
  Stability: Stable
[5]
  Stability: 62%
[6]
  Drug metabolism: 8.53 nmol/mL

## COC(=O)Nc1nc2cc(C(=O)c3ccccc3)ccc2n1COC(=O)OC[C@H]1OC(O)[C@H](O)[C@@H](O)[C@@H]1O (some centres not stated)
[1]
  solubility: Soluble
[3]
  Stability: 4%
[4]
  Stability: 27%
[2]
  Stability: Stable
[5]
  Stability: 18%

## COC(=O)Nc1nc2cc(C(=O)c3ccccc3)ccc2n1COC(=O)CC[C@H](N)C(=O)O
[1]
  solubility: Soluble
[7]
  remaining at 1 h, 10 µM: 0%

## COC(=O)Nc1nc2cc(C(=O)c3ccccc3)ccc2n1COC(=O)CCC(=O)O
[1]
  solubility: Soluble
[3]
  Stability: 30%
[4]
  Stability: 24%
[2]
  Stability: Stable
[5]
  Stability: 78%

## COC(=O)Nc1nc2ccc(C(=O)c3ccccc3)cc2[nH]1 [MEBENDAZOLE]
[8]
  Vd: 1.3 L/kg
[9]
  half-life: 43.2 min
[10]
  bioavailability: 17%
[11]
  bioavailability: 22%
[12]
  bioavailability: 11%
[13]
  concentration at 1 h: 2.86 µM
[14]
  AUC(0-t): 12.9 µM·h
[15]
  Tmax: 60 min
[16]
  clearance: 22.2 mL/min/kg
[17]
  AUC(0-t): 2.7 µM·h
[18]
  Tmax: 4.98 min
[19]
  bioavailability: 24%
[3]
  Stability: 100%
[20]
  Cmax: 2.2 µM
[21]
  Cmax: 5.1 nmol/g
[22]
  Cmax at 2 h: 0.2 µM
[23]
  Tmax: 60 min
[24]
  clearance: 27.4 mL/min/kg
[25]
  Cmax: 5.3 µM
[26]
  Kp: 1
[27]
  Tmax: 120 min
[4]
  Stability: 100%
[28]
  Vd: 1.4 L/kg
[29]
  Cmax: 5.1 µM
[5]
  Stability: 100%
[30]
  AUC(0-t): 0.9 µM·h
[31]
  Tmax: 4.98 min
[32]
  AUCt: 13.1 nmol·h/g
[33]
  AUC(0-t): 0.8 µM·h
[34]
  half-life: 43.8 min

## COC(=O)Nc1nc2cc(C(=O)c3ccccc3)ccc2n1COP(=O)(O)OCOC(=O)OC(C)C
[3]
  Stability: 1%
[35]
  Cmax: 12.2 µM
[4]
  Stability: 14%
[2]
  Stability: Stable
[5]
  Stability: 73%
[6]
  Drug metabolism: 10.35 nmol/mL
